Test results taken from ChEMBL document CHEMBL1142096, “Reduced susceptibility of Haemophilus influenzae to the peptide deformylase inhibitor LBM415 can result from target protein overexpression due to amplified chromosomal def gene copy number” (2007).
In brackets after ≈: the same amount, converted by molar mass.

Key:
Assay type in all cases: functional
Haemophilus influenzae [1] = assay: Antimicrobial activity against Haemophilus influenzae NB65044 by broth microdilution method
Procedure, shortened: (§1)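 MIC by CLSI broth microdilution, twofold serial dilutions in HTM broth.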

Haemophilus influenzae [2] = assay: Antimicrobial activity against Haemophilus influenzae CDS01 mutant with acrB insertional inactivation by broth microdilution method; procedure, shortened: as §1
Haemophilus influenzae [3] = assay: Antimicrobial activity against Haemophilus influenzae CDS23 mutant overexpressing Def by broth microdilution method; procedure, shortened: as §1
Haemophilus influenzae [4] = assay: Antimicrobial activity against Haemophilus influenzae CDS40 mutant with acrB insertional inactivation by broth microdilution method; procedure, shortened: as §1

SMILES	MIC (Haemophilus influenzae [1]) [µg/mL]	MIC (Haemophilus influenzae [2]) [µg/mL]	MIC (Haemophilus influenzae [3]) [µg/mL]	MIC (Haemophilus influenzae [4]) [µg/mL]
CN(C)[C@@H]1C(O)=C(C(N)=O)C(=O)[C@@]2(O)C(O)=C3C(=O)c4c(O)cccc4[C@@](C)(O)[C@H]3C[C@@H]12 [TETRACYCLINE]	0.5 (≈ 1.13 µM)	0.5 (≈ 1.13 µM)	0.5 (≈ 1.13 µM)	0.5 (≈ 1.13 µM)
CCC[C@@H]1C[C@@H](C(=O)N[C@@H]([C@H]2O[C@H](SC)[C@H](O)[C@@H](O)[C@H]2O)[C@H](C)Cl)N(C)C1 [CLINDAMYCIN]	8 (≈ 18.8 µM)	0.5 (≈ 1.18 µM)	4 (≈ 9.41 µM)	0.5 (≈ 1.18 µM)
CCCC[C@H](CN(O)C=O)C(=O)N1CCC[C@H]1C(=O)Nc1ccc(F)c[n+]1[O-]	4 (≈ 10.1 µM)	0.25 (≈ 0.631 µM)	64 (≈ 161 µM)	4 (≈ 10.1 µM)
